# Data published in article PMC7249612 (Biochemistry, 2016).
# What was measured:
# [1] = molecular target: T1, 5-LOX (Homo sapiens, UniProt P09917); experiment: Human LOX isozyme specificity screen, 5-LOX; type: biochemical; settings: 25 μM inhibitor, 10 μM AA
# T1 sequence (P09917 1-674): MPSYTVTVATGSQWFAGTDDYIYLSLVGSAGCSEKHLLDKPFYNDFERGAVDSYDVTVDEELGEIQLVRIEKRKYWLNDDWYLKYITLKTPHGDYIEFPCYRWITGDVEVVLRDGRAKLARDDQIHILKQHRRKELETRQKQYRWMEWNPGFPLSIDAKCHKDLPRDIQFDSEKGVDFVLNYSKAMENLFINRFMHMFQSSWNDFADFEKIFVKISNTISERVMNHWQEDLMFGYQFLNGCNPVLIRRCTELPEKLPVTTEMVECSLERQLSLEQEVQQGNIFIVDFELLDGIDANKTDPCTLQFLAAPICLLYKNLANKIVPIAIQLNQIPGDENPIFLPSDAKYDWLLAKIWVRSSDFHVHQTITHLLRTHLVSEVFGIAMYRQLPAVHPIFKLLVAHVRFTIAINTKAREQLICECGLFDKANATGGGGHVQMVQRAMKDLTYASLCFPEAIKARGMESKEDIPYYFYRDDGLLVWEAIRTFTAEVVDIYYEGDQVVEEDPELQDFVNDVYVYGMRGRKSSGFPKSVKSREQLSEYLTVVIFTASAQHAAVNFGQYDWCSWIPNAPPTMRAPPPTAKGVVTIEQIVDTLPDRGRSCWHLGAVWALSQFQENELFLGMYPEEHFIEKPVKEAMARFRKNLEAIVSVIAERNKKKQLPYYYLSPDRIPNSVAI
# [2] = molecular target: T2, 15-LOX-1 (Homo sapiens, UniProt P16050); experiment: Human LOX isozyme specificity screen, 15-LOX-1; type: biochemical; settings: 25 μM inhibitor, 10 μM AA
# T2 sequence (P16050 1-662): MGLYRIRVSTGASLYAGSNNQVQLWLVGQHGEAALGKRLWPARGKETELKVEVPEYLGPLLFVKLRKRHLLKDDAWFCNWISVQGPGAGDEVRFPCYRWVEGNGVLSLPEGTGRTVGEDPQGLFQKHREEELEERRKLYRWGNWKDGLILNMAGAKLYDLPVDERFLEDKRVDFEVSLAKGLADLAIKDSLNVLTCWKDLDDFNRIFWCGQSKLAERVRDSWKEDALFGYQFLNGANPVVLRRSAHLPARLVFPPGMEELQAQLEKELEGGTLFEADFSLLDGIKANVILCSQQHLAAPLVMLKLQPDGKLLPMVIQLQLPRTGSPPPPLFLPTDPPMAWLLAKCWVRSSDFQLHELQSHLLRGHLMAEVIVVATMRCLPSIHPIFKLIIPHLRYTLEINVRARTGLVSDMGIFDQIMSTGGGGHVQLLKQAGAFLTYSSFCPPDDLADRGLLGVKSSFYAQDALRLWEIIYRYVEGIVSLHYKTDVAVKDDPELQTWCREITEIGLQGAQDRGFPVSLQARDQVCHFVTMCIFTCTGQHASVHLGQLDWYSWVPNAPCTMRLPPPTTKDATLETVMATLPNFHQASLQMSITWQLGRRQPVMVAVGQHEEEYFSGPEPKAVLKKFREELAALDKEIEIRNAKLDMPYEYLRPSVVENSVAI
# [3] = molecular target: T3, 12-LOX (Homo sapiens, UniProt P18054); experiment: Human LOX isozyme specificity screen, 12-LOX; type: biochemical; settings: 25 μM inhibitor, 10 μM AA
# T3 sequence (P18054 1-663): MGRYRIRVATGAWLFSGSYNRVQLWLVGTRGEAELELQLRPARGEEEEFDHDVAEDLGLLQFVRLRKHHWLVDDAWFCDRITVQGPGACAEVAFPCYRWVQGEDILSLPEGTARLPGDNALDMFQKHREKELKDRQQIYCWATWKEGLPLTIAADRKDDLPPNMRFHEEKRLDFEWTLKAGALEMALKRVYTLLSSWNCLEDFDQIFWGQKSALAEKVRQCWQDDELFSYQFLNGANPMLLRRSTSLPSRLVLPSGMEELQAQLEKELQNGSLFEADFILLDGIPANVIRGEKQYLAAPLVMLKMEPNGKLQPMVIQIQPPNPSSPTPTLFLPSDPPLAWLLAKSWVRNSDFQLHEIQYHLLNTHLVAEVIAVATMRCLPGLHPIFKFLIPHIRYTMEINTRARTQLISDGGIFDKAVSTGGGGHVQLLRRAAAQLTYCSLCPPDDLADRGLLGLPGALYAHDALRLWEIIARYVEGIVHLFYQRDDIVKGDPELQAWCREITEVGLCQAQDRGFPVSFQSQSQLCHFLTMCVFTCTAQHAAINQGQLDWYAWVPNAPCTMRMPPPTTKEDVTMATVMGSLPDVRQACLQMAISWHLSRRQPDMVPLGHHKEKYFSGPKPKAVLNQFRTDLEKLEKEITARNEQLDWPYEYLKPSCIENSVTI
# [4] = test system: LoxA; experiment: LoxA inhibition, manual cuvette assay; type: biochemical, Pseudomonas aeruginosa; settings: for single-point screen inhibition percentage, LoxA: 25 μM inhibitor, 10 μM AA; for selectivity for LoxA versus human LOX isozymes: from single-point screens at 25 μM
# [5] = molecular target: T4, 15-LOX-2 (Homo sapiens, UniProt O15296); experiment: Human LOX isozyme specificity screen, 15-LOX-2; type: biochemical; settings: 25 μM inhibitor, 10 μM AA
# T4 sequence (O15296 1-676): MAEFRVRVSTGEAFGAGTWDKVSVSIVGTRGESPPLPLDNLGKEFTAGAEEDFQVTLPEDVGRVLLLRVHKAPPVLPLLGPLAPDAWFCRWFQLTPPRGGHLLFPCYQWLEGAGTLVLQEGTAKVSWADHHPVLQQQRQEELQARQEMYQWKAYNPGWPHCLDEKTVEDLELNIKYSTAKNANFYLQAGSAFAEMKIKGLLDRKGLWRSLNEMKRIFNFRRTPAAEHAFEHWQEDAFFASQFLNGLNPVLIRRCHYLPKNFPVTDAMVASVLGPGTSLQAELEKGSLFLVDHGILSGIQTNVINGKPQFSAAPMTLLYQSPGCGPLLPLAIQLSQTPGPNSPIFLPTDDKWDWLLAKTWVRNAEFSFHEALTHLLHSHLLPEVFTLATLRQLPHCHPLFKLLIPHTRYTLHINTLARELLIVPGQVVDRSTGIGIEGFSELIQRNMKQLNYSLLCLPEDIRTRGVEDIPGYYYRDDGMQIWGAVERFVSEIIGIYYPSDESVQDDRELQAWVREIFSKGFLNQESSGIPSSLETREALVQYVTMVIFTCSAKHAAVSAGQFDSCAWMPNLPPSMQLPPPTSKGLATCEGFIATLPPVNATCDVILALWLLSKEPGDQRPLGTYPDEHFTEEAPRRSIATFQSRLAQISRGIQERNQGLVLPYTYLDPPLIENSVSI
# [6] = test system: LoxA; experiment: LoxA substrate preference; type: biochemical, Pseudomonas aeruginosa; settings: initial rate at 10 μM substrate, pH 7.0, relative to AA
# Outline: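 His6-tagged LoxA was expressed in E. coli BL21(DE3), purified on Ni-NTA, and dosed by iron content. About 7 nM enzyme started each reaction. Each fatty acid substrate was C18 HPLC-purified and used at 10 μM in 25 mM HEPES pH 7.0 without Triton X-100. Initial rate of conjugated diene formation was followed at 234 nm (ε 25000 M−1cm−1) and expressed relative to the AA rate.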
SMILES,"single-point screen inhibition percentage, 5-LOX [1]","single-point screen inhibition percentage, 15-LOX-l [2]","single-point screen inhibition percentage, 12-LOX [3]","single-point screen inhibition percentage, LoxA [4]",selectivity for LoxA versus human LOX isozymes [4],"single-point screen inhibition percentage, 15-LOX-2 [5]",% AA Rate (10 μM) [6],"IC50 ([4]; read-out: LoxA IC50, manual cuvette assay, pH 7.0, 10 μM AA)",IC50 value against LoxA ([4]; compared with the human enzymes)
O=c1[nH]c2ccccc2n1C1CCN(CCCC(c2ccc(F)cc2)c2ccc(F)cc2)CC1 [NCGC00015802],80%,69%,50%,90%,"selectivity towards LoxA over 12-LOX, 15-LOX-1, and 15-LOX-2",16%,,,
CC/C(=C(\c1ccccc1)c1ccc(OCCN(C)C)cc1)c1ccccc1 [NCGC00024928],79%,73%,39%,82%,,8%,,,
CC(C)(C)c1ccc(C(=O)CCCN2CCC(OC(c3ccccc3)c3ccccc3)CC2)cc1 [NCGC00164603],23%,76%,33%,95%,,0%,,,
CCCCC/C=C\C/C=C\CCCCCCCCCC(=O)O [EDA],,,,,,,33(10) %,,
O=C1NCN(c2ccccc2)C12CCN(CCCC(c1ccc(F)cc1)c1ccc(F)cc1)CC2 [NCGC00015424],74%,76%,63%,87%,selectivity towards LoxA over 12-LOX and 15-LOX-2 and not the other human isozymes,21%,,,
O=C(CCCCCN1CCN(c2ccccc2-c2ccccc2)CC1)NC1CCCc2ccccc21 (stereo not shown) [NCGC00186032],78%,57%,36%,87%,,5%,,,
CC/C=C\C/C=C\C/C=C\C/C=C\C/C=C\CCCC(=O)O [EPA],,,,,,,61(10) %,,
Fc1ccc(C(OCCN2CCN(CCCc3ccccc3)CC2)c2ccc(F)cc2)cc1 [NCGC00015300],41%,65%,48%,83%,,13%,,,
COC(=O)[C@H]1[C@H]2C[C@@H]3c4[nH]c5cc(OC)ccc5c4CCN3C[C@H]2C[C@@H](OC(=O)c2cc(OC)c(OC)c(OC)c2)[C@@H]1OC [NCGC00091250],37%,57%,23%,69%,,5%,,,
CC/C=C\C/C=C\C/C=C\CCCCCCCC(=O)O [ALA],,,,,,,78(10) %,,
CN[C@H]1CC[C@@H](c2ccc(Cl)c(Cl)c2)c2ccccc21.Cl [NCGC00092386],83%,51%,26%,76%,,5%,,,
Fc1ccc(C(c2ccc(F)cc2)N2CCN(C/C=C\c3ccccc3)CC2)cc1 [NCGC00018102],96%,65%,25%,86%,"selectivity towards LoxA over 12-LOX, 15-LOX-1, and 15-LOX-2",0%,,4.5 ± 0.4 µM,
"CC(Cc1ccc(O)c(O)c1)C(C)Cc1ccc(O)c(O)c1 (stereo not shown) [NDGA, nordihydroguaiaretic acid, reference compound]",,,,,,,,,comparable to the values obtained against the human enzymes
Nc1ncnc2c1c(-c1ccc(Oc3ccccc3)cc1)cn2C1CCCC1 [NCGC00015280],42%,51%,38%,86%,,0%,,,
CC/C=C\C/C=C\C/C=C\C/C=C\C/C=C\C/C=C\CCC(=O)O [DHA],,,,,,,72(10) %,,
CCCCC/C=C\C/C=C\C/C=C\CCCCC(=O)O [GLA],,,,,,,44(10) %,,
"CCCCC/C=C\C/C=C\C/C=C\CCCCCCC(=O)O [DGLA, Dihomo-gamma-linolenic acid]",,,,,,,44(10) %,,
